Reference: ChEMBL document CHEMBL1828537, “Halogenated 2'-benzoylpyridine thiosemicarbazone (XBpT) chelators with potent and selective anti-neoplastic activity: relationship to intracellular redox activity” (J Med Chem, 2011)

Legend:
SK-N-MC [1] = assay: Antiproliferative activity against human SK-N-MC cells after 72 hrs by MTS assay; type: functional, cell-based
MRC5 = assay: Cytotoxicity against human MRC5 cells after 72 hrs […]; type: cell-based; details: MRC5, 72 h
SK-N-MC [2] = assay: Induction of intracellular reactive oxygen species production in human SK-N-MC cells assessed as oxidation of H2DCF into DCF at 25 uM after 3 hrs by FACS analysis relative to control; type: functional
[3] = Toxicity in human SK-N-MC cells assessed as cell viability after 3 hrs by trypan blue staining; type: cell-based; design: concentration or dose not given beside the values; details: read-out: Activity
How it was run: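 Viability of SK-N-MC cells judged by Trypan blue staining after the 3 h chelator incubation used in the 59Fe mobilization assays.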

[4] = Therapeutic index, ratio of IC50 for human MRC5 cells to IC50 for human SK-N-MC cells; type: cell-based; details: MRC5 cells and SK-N-MC cells, read-out: Ratio IC50
M109 = assay: Anticancer activity against mouse M109 cells xenografted in iv dosed CD2F1 mouse assessed as reduction in tumor growth after 5 days; type: functional
SK-N-MC [5] = assay: 59Fe uptake from transferrin in human SK-N-MC cells at 25 uM after 3 hrs relative to control
SK-N-MC [6] = assay: Induction of Fe efflux in human SK-N-MC cells assessed as release of intracellular 59Fe up to 25 uM after 3 hrs by gamma-scintillation counting; type: functional

Row | IC50 (SK-N-MC [1]) [nM] | Structure (SMILES) | IC50 (MRC5) [nM] | Activity (SK-N-MC [2]) [%] | viability at 3 h [3] [%] | selectivity ratio [4] | inhibition (INH) (M109) [%] | level, % of control at 25 µM (SK-N-MC [5]) [%] | Activity (SK-N-MC [6]) [%]
1 | 9 | CN(C)C(=S)N/N=C(\c1ccccc1)c1ccccn1 | 1010 | 156 | > 99 | 116 |  |  | 
2 | 5590 | NC(=S)N/N=C(\c1ccccc1)c1ccccn1 | > 25000 |  | > 99 |  |  |  | 
3 | 24 | CNC(=S)N/N=C(\c1ccccc1)c1ccccn1 | 2320 | 114 | > 99 | 96 |  |  | 
4 | 4 | CN(C)C(=S)NN=C(c1ccccn1)c1ccccn1 |  |  | > 99 |  | 50 | 4 | 53
5 | 2530 | O=C(N/N=C/c1c(O)ccc2ccccc12)c1ccncc1 |  |  | > 99 |  |  | 6 | 55
6 | 12 | CCNC(=S)N/N=C(\c1ccccc1)c1ccccn1 | 738 | 138 | > 99 | 64 |  |  | 
7 | 22700 | CC(=O)N(O)CCCCCNC(=O)CCC(=O)N(O)CCCCCNC(=O)CCC(=O)N(O)CCCCCN [DEFEROXAMINE] |  |  | > 99 |  |  | 74 | 23
